According to ChEMBL document CHEMBL1141808, “Polymethoxylated flavones derived from citrus suppress tumor necrosis factor-alpha expression by human monocytes” (J Nat Prod, 1999):
Calls of active or inactive are those of the source. No cut-off for these calls is given here.

Tests used:
[1] = test system: Monocyte; assay: Inhibition of TNFalpha expression in LPS-stimulated human monocytes treated 30 mins before LPS challenge measured after 14 hrs by ELISA; assay type: functional, cell-based
Procedure, shortened: (§1)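 Human PBMC at 4 × 10^6/mL in DMEM with 30% FCS, glutamine and pen/strep were allowed to adhere for 2 h at 37 °C and 5% CO2. Nonadherent lymphocytes were washed off. Adherent monocytes were preincubated 30 min with graded compound concentrations, then stimulated with LPS. After 14 h, supernatants were assayed by ELISA. Values are percent of compound-free cultures, as means ± SE from three donors.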

[2] = Cytotoxicity against human monocytes assessed as depletion of cellular LDH activity; assay type: cell-based; design: concentration or dose not given beside the values; conditions: monocyte
Procedure, shortened: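 Viability was taken from the LPS-stimulated adherent monocyte cultures after 14 h, lysed in 1% NP40 in PBS. LDH in the lysate was measured in 50 mM sodium pyrophosphate pH 8.9 with 50 mM lactic acid and 4 mg/mL NAD. The rate of NADH formation was read at 340 nm at room temperature. More than 20% depletion was counted as cytotoxic.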

[3] = test system: Monocyte; assay: Inhibition of IL8 expression in LPS-stimulated human monocytes at 100 uM treated 30 mins before LPS challenge measured after 14 hrs by ELISA; assay type: functional
Procedure, shortened: (§2)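 Monocyte cultures were held 14 h in medium alone, with 20 ng/mL LPS alone, or with LPS plus 100 µM compound. IBMX served as reference. TNFα, IL-6, IL-8, IL-10 and MIP-1α were measured in supernatants by ELISA, and IL-1β in cell lysates made with 1% NP40 in PBS. Significance versus LPS alone was set at p < 0.05.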

[4] = test system: Monocyte; assay: Inhibition of TNFalpha expression in LPS-stimulated human monocytes at 100 uM treated 30 mins before LPS challenge measured after 14 hrs by ELISA; assay type: functional; procedure, shortened: as §2
[5] = test system: Monocyte; assay: Inhibition of IL10 expression in LPS-stimulated human monocytes treated 30 mins before LPS challenge measured after 14 hrs by ELISA; assay type: functional, cell-based; procedure, shortened: as §1
[6] = test system: Monocyte; assay: Inhibition of MIP1alpha expression in LPS-stimulated human monocytes at 100 uM treated 30 mins before LPS challenge measured after 14 hrs by ELISA; assay type: functional; procedure, shortened: as §2
[7] = test system: Monocyte; assay: Inhibition of MIP1alpha expression in LPS-stimulated human monocytes treated 30 mins before LPS challenge measured after 14 hrs by ELISA; assay type: functional, cell-based; procedure, shortened: as §1
[8] = test system: Monocyte; assay: Increase in IL6 expression in LPS-stimulated human monocytes at 100 uM treated 30 mins before LPS challenge measured after 14 hrs by ELISA; assay type: functional; procedure, shortened: as §2
[9] = test system: Monocyte; assay: Inhibition of IL10 expression in LPS-stimulated human monocytes at 100 uM treated 30 mins before LPS challenge measured after 14 hrs by ELISA; assay type: functional; procedure, shortened: as §2
[10] = test system: Monocyte; assay: Inhibition of IL6 expression in LPS-stimulated human monocytes at 100 uM treated 30 mins before LPS challenge measured after 14 hrs by ELISA; assay type: functional; procedure, shortened: as §2
[11] = test system: Monocyte; assay: Inhibition of TNFalpha mRNA expression in LPS-stimulated human monocytes treated 30 mins before LPS challenge measured after 90 mins by RT-PCR; assay type: functional, cell-based
Procedure, shortened: (§3)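 Elutriated monocytes at 5 × 10^6/mL in complete medium were preincubated 30 min at 37 °C with graded compound concentrations. They were then stimulated with 20 ng/mL LPS for 90 min. Total RNA was isolated with RNAzol. TNFα and IL-1β mRNA were measured by RT-PCR with [α-32P]dCTP, relative to GAPDH.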

[12] = molecular target: T1, Phosphodiesterase 4 (Homo sapiens) (UniProt P27815+Q08499+Q07343+Q08493); assay: Inhibition of PDE4 in human U937 cells assessed as inhibition of cAMP hydrolysis at 2 uM by SPA; assay type: cell-based; conditions: U-937
Procedure, shortened: (§4)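 PDE, mostly type IV by isoform-inhibitor sensitivity, was semipurified from U937 cells. cAMP hydrolysis was measured by scintillation proximity assay across graded compound concentrations. Rates were expressed as percent of flavonoid-free control, and the concentration giving 50% inhibition was reported.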

[13] = test system: Monocyte; assay: Inhibition of IL1-beta expression in LPS-stimulated human monocytes at 100 uM treated 30 mins before LPS challenge measured after 14 hrs by ELISA; assay type: functional; procedure, shortened: as §2
[14] = molecular target: T1, Phosphodiesterase 4 (Homo sapiens); assay: Inhibition of PDE4 in human monocytes assessed as elevation of cytosolic cAMP level at 100 uM treated for 30 mins assessed per 10^7 cells by EIA; assay type: cell-based
Procedure, shortened: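 Elutriated human monocytes at 5 × 10^6/mL in complete medium (30% FCS) were precultured 2 h at 37 °C and 5% CO2. They were then exposed for 30 min to 100 µM flavone or 200 µM IBMX. Cells were lysed in cold 10 mM HEPES pH 7.6 with 1% NP40. cAMP was isolated on SAX columns, eluted with methanol/0.01 M HCl, dried, and quantified by EIA as pmol/10^7 cells.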

[15] = test system: Monocyte; assay: Inhibition of IL1-beta mRNA expression in LPS-stimulated human monocytes treated 30 mins before LPS challenge measured after 90 mins by RT-PCR; assay type: functional, cell-based; procedure, shortened: as §3
[16] = molecular target: T1, Phosphodiesterase 4 (Homo sapiens); assay: Inhibition of PDE4 in human U937 cells assessed as inhibition of cAMP hydrolysis at 11 uM by SPA; assay type: cell-based; conditions: U-937; procedure, shortened: as §4
[17] = molecular target: T1, Phosphodiesterase 4 (Homo sapiens); assay: Inhibition of PDE4 in human U937 cells assessed as inhibition of cAMP hydrolysis at 16 uM by SPA; assay type: cell-based; conditions: U-937; procedure, shortened: as §4

Row | Compound | IC50 [1] [µM] | Activity [2] | Activity [1] | other results
1 | C[C@@H]1O[C@@H](OC[C@H]2O[C@@H](Oc3c(-c4ccc(O)cc4)oc4cc(O[C@@H]5O[C@@H](C)[C@H](O)[C@@H](O)[C@H]5O)cc(O)c4c3=O)[C@H](O)[C@@H](O)[C@@H]2O)[C@H](O)[C@H](O)[C@H]1O |  | Non-toxic | inactive | 
2 | COc1ccc(-c2cc(=O)c3c(OC)c(OC)c(OC)cc3o2)cc1 | 22 |  |  | 
3 | COc1ccc([C@@H]2CC(=O)c3c(O)cc(O)cc3O2)cc1O |  |  | inactive | 
4 | Oc1cc(O)c2c(c1)OC(c1ccc(O)c(O)c1)C(O)C2 (stereo unspecified) |  |  | inactive | 
5 | O=c1cc(-c2ccccc2)oc2cc(O)ccc12 [7-HYDROXYFLAVONE] |  | Non-toxic | inactive | 
6 | Oc1cc(O)c2c(c1)O[C@H](c1ccc(O)c(O)c1)[C@H](O)C2 [(-)-EPICATECHIN] |  | Non-toxic | inactive | 
7 | O=c1cc(-c2ccccc2)oc2cc(O)c(O)c(O)c12 [BAICALEIN] |  | Non-toxic | inactive | 
8 | Oc1cc(O)c2c(c1)O[C@H](c1ccc(O)c(O)c1)[C@@H](O)C2 [CATECHIN] |  | Non-toxic |  | 
9 | O=c1cc(-c2ccccc2)oc2cc(O)cc(O)c12 [CHRYSIN] |  | Non-toxic | inactive | 
10 | O=C1C[C@@H](c2ccc(O)c(O)c2)Oc2cc(O)cc(O)c21 [ERIODICTYOL] |  | Non-toxic | inactive | 
11 | O=c1c(O)c(-c2ccc(O)c(O)c2)oc2cc(O)ccc12 [FISETIN] |  | Non-toxic | inactive | 
12 | O=C1CC(c2ccccc2)Oc2ccccc21 (stereo unspecified) [FLAVANONE] |  | Non-toxic | inactive | 
13 | O=c1c(O)c(-c2ccccc2)oc2ccccc12 [FLAVONOL] |  | Non-toxic | inactive | 
14 | O=c1c(O)c(-c2ccccc2)oc2cc(O)cc(O)c12 [GALANGIN] |  | Non-toxic | inactive | 
15 | O=c1c(O)c(-c2ccc(O)c(O)c2)oc2c(O)c(O)cc(O)c12 [GOSSYPETIN] |  | Non-toxic | inactive | 
16 | CC(C)Cn1c(=O)n(C)c(=O)c2nc[nH]c21 [ISOBUTYLMETHYLXANTHINE] |  |  |  | Activity [3]: 335 ng/mL; Activity [4]: 10.9 ng/mL; Activity [6]: 33.2 ng/mL; Activity [9]: 0.651 ng/mL; Activity [10]: 79.7 ng/mL; Activity [13]: 99.1 ng/mL
17 | O=c1c(O)c(-c2cc(O)c(O)c(O)c2)oc2cc(O)cc(O)c12 [MYRICETIN] |  | Non-toxic | inactive | inhibition [17]: 50%; Activity [14]: 3.7 pmol
18 | O=c1c(O)c(-c2ccc(O)c(O)c2)oc2cc(O)cc(O)c12 [QUERCETIN] | 120 | > 20% |  | 

Second part, led by results:

Row | IC50 [1] [µM] | Compound | Activity [2] | Activity [1] | other results
19 | 25 | COc1ccc(-c2cc(=O)c3c(OC)c(OC)ccc3o2)cc1OC |  |  | 
20 | 20 | COc1cc(-c2cc(=O)c3c(OC)c(OC)c(OC)cc3o2)cc(OC)c1OC |  |  | 
21 | 10 | COc1ccc(-c2oc3c(OC)c(OC)c(OC)c(O)c3c(=O)c2OC)cc1OC |  |  | 
22 | 16 | COc1ccc(-c2cc(=O)c3c(OC)cc(OC)c(OC)c3o2)cc1OC |  |  | 
23 | 5 | COc1ccc(-c2oc3c(OC)c(OC)c(OC)c(OC)c3c(=O)c2OC)cc1OC [3,5,6,7,8,3',4'-HEPTAMETHOXYFLAVONE] |  |  | Activity [3]: inactive; Activity ([3]; record 2): 307 ng/mL; Activity [4]: 9.7 ng/mL; IC50 [5]: 12.3 µM; Activity [6]: 49.2 ng/mL; IC50 [7]: 7.3 µM; Activity [8]: 30%; Activity [9]: 0.269 ng/mL; Activity [10]: inactive; Activity ([10]; record 2): 90 ng/mL; Activity [11]: Active; inhibition [12]: 50%; Activity [13]: inactive; Activity ([13]; record 2): 62.9 ng/mL; Activity [14]: 5.7 pmol; Activity [15]: inactive
24 | 47 | COc1c(-c2ccc(O)c(O)c2)oc2cc(O)cc(O)c2c1=O [3-O-METHYLQUERCETIN] |  |  | 
25 | 5 | COc1ccc(-c2cc(=O)c3c(O)c(OC)c(OC)c(OC)c3o2)cc1OC [5-DEMETHYLNOBILETIN] |  |  | 
26 | 22 | COc1ccc(-c2cc(=O)c3c(O)cc(O)cc3o2)cc1 [ACACETIN] | > 20% |  | 
27 | 20 | O=c1cc(-c2ccc(O)cc2)oc2cc(O)cc(O)c12 [APIGENIN] | > 20% |  | 
28 | 22 | COc1cc(-c2cc(=O)c3c(O)cc(O)cc3o2)ccc1O [CHRYSOERIOL] |  |  | 
29 | > 200 | COc1ccc(-c2cc(=O)c3c(O)cc(O[C@@H]4O[C@H](CO[C@@H]5O[C@@H](C)[C@H](O)[C@@H](O)[C@H]5O)[C@@H](O)[C@H](O)[C@H]4O)cc3o2)cc1O [DIOSMIN] | Non-toxic |  | 
30 | 166 | O=c1cc(-c2ccccc2)oc2ccccc12 [FLAVONE] |  |  | Activity [14]: 3.6 pmol; inhibition [16]: 50%
31 | > 200 | COc1ccc([C@@H]2CC(=O)c3c(O)cc(O[C@@H]4O[C@H](CO[C@@H]5O[C@@H](C)[C@H](O)[C@@H](O)[C@H]5O)[C@@H](O)[C@H](O)[C@H]4O)cc3O2)cc1O [HESPERIDIN] | Non-toxic |  | 
32 | 20 | O=c1c(O)c(-c2ccc(O)cc2)oc2cc(O)cc(O)c12 [KAEMPFEROL] | > 20% |  | 
33 | 67 | COc1cc(-c2oc3c(OC)c(O)cc(O)c3c(=O)c2O)ccc1O [LIMOCITRIN] | > 20% |  | 
34 | > 200 | C[C@@H]1O[C@@H](O[C@H]2[C@H](Oc3cc(O)c4c(c3)O[C@H](c3ccc(O)cc3)CC4=O)O[C@H](CO)[C@@H](O)[C@@H]2O)[C@H](O)[C@H](O)[C@H]1O [NARINGIN] | Non-toxic |  | 
35 | > 200 | C[C@@H]1O[C@@H](OC[C@H]2O[C@@H](Oc3cc(O)c4c(c3)O[C@H](c3ccc(O)cc3)CC4=O)[C@H](O)[C@@H](O)[C@@H]2O)[C@H](O)[C@H](O)[C@H]1O [NARIRUTIN] | Non-toxic |  | 
36 | 10 | COc1ccc(-c2cc(=O)c3c(OC)c(OC)c(OC)c(OC)c3o2)cc1OC [NOBILETIN] |  |  | 
37 | 22 | COc1cc(O)c2c(=O)c(O)c(-c3ccc(O)c(O)c3)oc2c1 [RHAMNETIN] | > 20% |  | 
38 | 8 | COc1ccc(-c2cc(=O)c3c(OC)c(OC)c(OC)cc3o2)cc1OC [SINENSETIN] |  |  | 
39 | 30 | COc1ccc(-c2cc(=O)c3c(OC)c(OC)c(OC)c(OC)c3o2)cc1 [TANGERETIN] |  |  | 
